Insulin prom act: TRM-6 insulin promoter activation | TRM-6 cells (human fetal islet line), insulin promoter eGFP reporter, imaging; plate-scaled: unstimulated 0, stimulated control 100 | AID 1296 | activation, % at 2 µM | actives 0.81% (n = 130,000);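 active means activation at 2 µM above a set limit, confirmed on inspection of the cell images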;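 further: share of cells whose green reporter signal exceeds an intensity cutoff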
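System – TRM-6 insulin promoter–eGFP reporter cells · Probe or stimulus – 0.75 µM tamoxifen as reporter inducer · Dosing – single-point 2 µM compound dose · Incubation – tamoxifen pre-incubation 15 h overnight, then compound exposure 48 h at 37 °C · Measured by – fixed-cell fluorescence microscopy, eGFP plus Hoechst · Evaluation – percent GFP-positive cells normalized to per-plate controls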
Numbers without * were called inactive. The full list was thinned out, with hits kept by preference.

SMILES	Insulin prom act
O=C(NCc1ccccc1)c1ccco1	-10
CCOc1nc(-c2ccccc2Cl)ccc1C#N	-4
CSc1nsc(SC)c1C(=O)N1CCN(S(=O)(=O)c2ccc(C)cc2)C1C (centres undefined)	125*
N#C/C(=C/c1ccc(-c2ccccc2)o1)c1nc(-c2cccs2)cs1	456*
COc1ccc(OC)c(C(=O)c2ccccc2)c1	-81
O=C(CCC(=O)OCC(=O)c1ccc(Br)cc1)Nc1ccc(Br)c2cccnc12	3
O=C(NCc1cccc(F)c1)c1noc2c1CCCC2	257*
CSc1ccccc1NC(=O)CN(c1cccc(C)c1)S(C)(=O)=O	3
Cc1ccc(CNC(=O)CSc2nc3ccsc3c(=O)n2NC(=O)c2ccccc2)cc1	5
Cc1nn(-c2ccccc2)c(Oc2ccccc2)c1C=O	7
COc1ccc(-n2c(Cn3c(=O)sc4ccccc43)nnc2SC)cc1	12
Cc1nc2cc(C(F)(F)F)ccc2n1C	-75
CCOC(=O)c1c(NC(=O)CSc2nc3ccccc3c(=O)n2-c2ccccc2)sc(C(C)=O)c1C	163
O=C(N/N=C/c1c[nH]c2ccccc12)c1[nH]c2ccc(Br)cc2c1-c1ccccc1	233
Cc1nn(CC(O)Cn2cnc3c2c(=O)n(C)c(=O)n3C)c(C)c1Br (centres undefined)	-24
Cc1ccc(NCC(O)C(O)C(O)CO)cc1C (centres undefined)	427*
Cc1ccnc2ccc(SC(F)(F)F)cc12	417*
Cc1cc(NC(=O)c2ccc3c(c2)C(=O)N(C)C3=O)no1	-7
Cc1cccc(NC(=O)C(=O)NCCCN2CCOCC2)c1	3
CCOc1cc(S(=O)(=O)NC2CCCCCC2)ccc1F	420*
CCCCNC(C(=O)Nc1ccc([N+](=O)[O-])cc1Br)c1ccccc1 (centres undefined)	-100
O=C1CCC(C(=O)N2CCC(CO)(Cc3ccc(Cl)cc3)CC2)=NN1	-8
O=c1[nH]c2cc3c(cc2cc1CN(CCCO)Cc1nnnn1Cc1ccc(F)cc1)OCO3	0
COc1ccc([N+](=O)[O-])cc1NC(=O)CSc1nc(C)c(C)c(C)n1	-3
NC(=O)c1ccccc1NS(=O)(=O)c1ccccc1	0
SMILES	Insulin prom act
O=C(Nc1cccc2ccccc12)N1CCOCC1	3
N#Cc1cccc(NC(=O)CSc2ccc3c4c(cccc24)C(=O)c2ccccc2-3)c1	233*
COc1ccccc1N1CCN(c2cc(N3CCCC3)nc(C)n2)CC1	0
CCOC(=O)COc1c(/C=N\OC)cc(Cl)cc1OC	136
O=[N+]([O-])c1ccc(N2CCN(c3ccc(Cl)nn3)CC2)cc1NC1CC1	276
CC(=O)/C(C(=N)N1CCN(c2cccc(Cl)c2)CC1)=C(\C)O	-6
COc1ccc(-c2nnn(CCc3nn[nH]n3)n2)cc1	-75
CC(C)Cc1nnc(NC(=O)CS(=O)(=O)Cc2ccccc2)s1	6
CCc1nc(N)c(C#N)c(-c2cccc3ccccc23)c1C	0
CCN1CCN(c2nc(Nc3cccc(C)c3)nc(N)c2[N+](=O)[O-])CC1	8
CSc1ccc(OC2CCCCC2NS(=O)(=O)c2ccc(Cl)cc2)cc1 (centres undefined)	-100
Cc1ncc([N+](=O)[O-])n1CC(=O)NCc1ccccc1	-7
CCOC(=O)NC(c1ccccc1)C1CCCCC1=O (centres undefined)	-8
Cc1c(Cl)c(-c2n[nH]c(=S)n2Cc2ccco2)nn1C	8
CCN(C(=O)COC(=O)/C=C/c1ccccc1)C1CCCCC1	-8
CN(C)/C=C/C(=O)c1cnc(-c2ccccn2)s1	9
CC(C)CN(CC(C)C)C(=O)C12CCC(C)(C(=O)O1)C2(C)C (centres undefined)	5
CC(C)(C)NC(=O)c1cnn(-c2ccccc2)c1NC(=O)c1ccccc1	0
O=C(NC(=S)NCc1ccccc1)c1cccnc1	-7
O=C(c1cc(-c2cccs2)nc2ccccc12)N1CCN(c2ccccc2O)CC1	0
CCCc1cc(=O)[nH]c(SCc2cccnc2)n1	342
CC1SC(c2ccc(Cl)cc2)NC1=O (centres undefined)	444*
O=C(CCCN1C(=O)c2ccccc2C1=O)NC1=NCCS1	0
Cc1ccc(N(C(=O)CCl)C(C(=O)NC2CCCCC2)c2cccnc2)cc1C (centres undefined)	163
COc1cccc(/C=N/NC(=O)CO/N=C(\C)c2cccs2)c1OC	86*
COc1ccc(C(=O)N2CCCC(c3ccccc3)C2)cc1 (centres undefined)	136*
Cc1c(C)n(C(=O)CN2CCC(C)CC2)c2ccccc12	3
CCSCc1nnc(SCC(=O)Nc2cccc(SC)c2)n1C	425*
CCN1C(=O)/C(=C\C=C2/C=CC=CN2CC)SC1=S	-3

Source: PubChem (Columbia University Molecular Screening Center)
